In ChEMBL document CHEMBL4706649, “Design, synthesis and biological evaluation of new benzoxazolone/benzothiazolone derivatives as multi-target agents against Alzheimer's disease” (Eur J Med Chem, 2021):
pIC50: −log10 of the molar value. Activity calls are given as the source filed them. The calls are words filed in the database; no cut-off is given here.

What was measured:
[1] = target: Acetylcholinesterase (Electrophorus electricus) (UniProt O42275); assay: Inhibition of electric eel AChE at 100 uM using acetylthiocholine iodide as substrate preincubated for 10 mins followed by substrate addition and measured for 10 mins by Ellman's method relative to control; settings: time 20.0 min
Procedure, shortened: (§1)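 Ellman single-concentration screen in 50 mM Tris-HCl pH 8.0 with DTNB (6.8 mM stock) and 1% DMSO. Enzyme solution 0.4 U/mL AChE or 0.8 U/mL BChE. Compound and enzyme preincubated 10 min at 25 °C, then ATI (10 mM stock) or BTI (30 mM stock) added. A412 followed for 10 min, blank-subtracted, % inhibition versus no-compound control. Triplicate.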

[2] = Antioxidant activity assessed as trolox equivalent of AAPH radical scavenging activity at 10 uM measured every min for 90 mins by ORAC-FL assay; assay type: functional
Procedure, shortened: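 ORAC-FL in 75 mM phosphate buffer pH 7.4. Sample and fluorescein (150 nM final) preincubated 15 min at 37 °C, then AAPH (12 mM final) added. Fluorescence (ex 485/em 535 nm) read each minute for 90 min. Net AUC after blank subtraction, converted to Trolox equivalents from a Trolox curve (0.5–8, final; Trolox = 1). Duplicate wells, three independent assays.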

[3] = target: Cholinesterase (Equus caballus) (UniProt P81908); assay: Inhibition of equine serum BChE at 100 uM using butyrylthiocholine iodide as substrate preincubated for 10 mins followed by substrate addition and measured for 10 mins by Ellman's method relative to control; settings: time 20.0 min; procedure, shortened: as §1
Acetylcholinesterase = Acetylcholinesterase (Electrophorus electricus, UniProt O42275); assay: Inhibition of electric eel AChE using acetylthiocholine iodide as substrate preincubated for 10 mins followed by substrate addition and measured for 10 mins by Ellman's method
THP-1 [4] = assay: Antiinflammatory activity in LPS-induced human THP-1 cells assessed as reduction in nitric oxide release at 10 uM peincubated for 1 hr followed by LPS stimulation and measured after 24 hrs by ELISA; assay type: functional, cell-based; settings: time 25.0 hrs
Procedure, shortened: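 THP-1 cells plated overnight at 4×10⁴ cells/well, given test compound 1 h before 100 ng/ml LPS (E. coli O111:B4), then incubated 24 h. Cell-free supernatants stored at −20 °C, then NO measured by ELISA kit (sensitivity 1,12 […]) from a standard curve. Untreated cells as negative control, LPS-only as positive control. At least triplicate.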

THP-1 [5] = assay: Antiinflammatory activity in LPS-induced human THP-1 cells assessed as reduction in IL6 release at 10 uM peincubated for 1 hr followed by LPS stimulation and measured after 24 hrs by EIA; assay type: functional, cell-based; settings: time 25.0 hrs
Procedure, shortened: (§2)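 THP-1 cells grown in RPMI 1640 with 10% FCS, penicillin and streptomycin at 37 °C, 5% CO2, then plated overnight at 4×10⁴ cells/well. Test compound added 1 h before 100 ng/ml E. coli O111:B4 LPS; 24 h incubation. Untreated and LPS-only controls. […]; cytokine read by EIA at 450 nm against a standard curve. At least triplicate.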

THP-1 [6] = assay: Antiinflammatory activity in LPS-induced human THP-1 cells assessed as reduction in TNFalpha release at 10 uM peincubated for 1 hr followed by LPS stimulation and measured after 24 hrs by EIA; assay type: functional, cell-based; settings: time 25.0 hrs; procedure, shortened: as §2
THP-1 [7] = assay: Antiinflammatory activity in LPS-induced human THP-1 cells assessed as reduction in IL1beta release at 10 uM peincubated for 1 hr followed by LPS stimulation and measured after 24 hrs by EIA; assay type: functional, cell-based; settings: time 25.0 hrs; procedure, shortened: as §2
Cholinesterase = Cholinesterase (Equus caballus, UniProt P81908); assay: Inhibition of equine serum BChE using butyrylthiocholine iodide as substrate preincubated for 10 mins followed by substrate addition and measured for 10 mins by Ellman's method
Procedure, shortened: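 BChE (0.8 U/mL solution) preincubated with inhibitor 10 min at 25 °C in Tris-HCl pH 8.0 with DTNB and 1% DMSO, then BTI (30 mM stock) added. A412 read over 10 min, blank-corrected. IC50 from log[inhibitor] versus % inhibition. Triplicate, mean ± SD.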

[8] = target: Amyloid-beta precursor protein (Homo sapiens) (UniProt P05067); assay: Inhibition of amyloid beta (1 to 42) (unknown origin) self-induced aggregation at 50 uM by Thioflavin T based fluorometric assay relative to control
Procedure, shortened: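 Thioflavin T fluorometric assay of Aβ1-42 self-aggregation, with inhibitor and Aβ42 both at 50 (equimolar). Samples dissolved in DMSO. Result given as % inhibition, mean of two independent experiments each run in triplicate.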

Acetylcholinesterase, sequence (O42275 whole entry): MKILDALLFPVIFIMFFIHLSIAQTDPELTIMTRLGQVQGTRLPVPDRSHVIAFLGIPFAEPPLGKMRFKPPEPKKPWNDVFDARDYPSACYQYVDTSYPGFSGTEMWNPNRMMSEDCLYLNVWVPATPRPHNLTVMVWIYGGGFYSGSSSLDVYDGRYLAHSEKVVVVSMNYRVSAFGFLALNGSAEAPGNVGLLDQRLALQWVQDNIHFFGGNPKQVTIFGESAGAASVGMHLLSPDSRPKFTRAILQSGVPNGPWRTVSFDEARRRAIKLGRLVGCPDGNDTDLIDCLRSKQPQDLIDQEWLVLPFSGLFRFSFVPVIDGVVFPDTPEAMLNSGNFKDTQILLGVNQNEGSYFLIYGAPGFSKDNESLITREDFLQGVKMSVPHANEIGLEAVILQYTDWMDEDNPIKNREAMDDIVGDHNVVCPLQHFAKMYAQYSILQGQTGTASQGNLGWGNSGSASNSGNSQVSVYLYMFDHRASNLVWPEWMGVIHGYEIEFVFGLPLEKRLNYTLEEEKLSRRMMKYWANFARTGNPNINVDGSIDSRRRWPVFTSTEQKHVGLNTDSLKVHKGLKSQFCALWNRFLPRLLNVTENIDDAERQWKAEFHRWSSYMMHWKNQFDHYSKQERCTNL
Acetylcholinesterase (Electrophorus electricus), sequence (O42275 24-633 limits assumed): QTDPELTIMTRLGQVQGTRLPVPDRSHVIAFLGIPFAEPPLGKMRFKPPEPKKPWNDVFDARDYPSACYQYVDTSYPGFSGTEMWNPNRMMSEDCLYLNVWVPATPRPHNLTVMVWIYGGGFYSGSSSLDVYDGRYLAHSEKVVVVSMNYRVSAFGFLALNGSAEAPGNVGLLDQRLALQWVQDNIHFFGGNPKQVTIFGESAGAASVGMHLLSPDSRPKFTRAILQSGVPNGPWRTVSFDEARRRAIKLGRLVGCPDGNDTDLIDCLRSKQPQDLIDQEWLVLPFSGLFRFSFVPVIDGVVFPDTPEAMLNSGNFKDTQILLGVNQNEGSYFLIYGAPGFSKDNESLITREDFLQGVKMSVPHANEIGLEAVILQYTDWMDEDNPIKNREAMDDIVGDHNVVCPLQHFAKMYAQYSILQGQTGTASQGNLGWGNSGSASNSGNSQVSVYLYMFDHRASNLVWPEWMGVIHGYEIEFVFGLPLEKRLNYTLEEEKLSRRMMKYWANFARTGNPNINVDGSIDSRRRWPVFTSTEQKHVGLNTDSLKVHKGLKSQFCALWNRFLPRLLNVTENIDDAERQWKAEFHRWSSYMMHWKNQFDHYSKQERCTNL
Cholinesterase (Equus caballus), sequence (P81908 whole entry): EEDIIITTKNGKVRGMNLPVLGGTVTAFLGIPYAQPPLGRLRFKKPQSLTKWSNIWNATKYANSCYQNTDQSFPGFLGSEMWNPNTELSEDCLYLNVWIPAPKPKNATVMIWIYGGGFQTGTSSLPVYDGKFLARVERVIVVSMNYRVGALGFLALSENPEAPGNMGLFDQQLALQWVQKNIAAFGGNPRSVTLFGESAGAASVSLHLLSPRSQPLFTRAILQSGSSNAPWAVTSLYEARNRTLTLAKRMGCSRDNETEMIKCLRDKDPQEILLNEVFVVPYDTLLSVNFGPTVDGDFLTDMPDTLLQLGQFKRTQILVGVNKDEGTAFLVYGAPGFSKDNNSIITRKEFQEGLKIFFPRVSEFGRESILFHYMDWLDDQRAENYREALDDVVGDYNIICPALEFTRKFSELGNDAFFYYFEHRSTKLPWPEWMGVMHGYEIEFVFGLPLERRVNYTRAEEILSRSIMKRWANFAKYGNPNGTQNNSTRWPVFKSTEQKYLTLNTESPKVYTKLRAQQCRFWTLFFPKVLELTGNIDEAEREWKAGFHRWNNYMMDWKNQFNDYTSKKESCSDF
Cholinesterase, sequence (P81908 whole entry): as above
Amyloid-beta precursor protein (Homo sapiens), sequence (P05067 whole entry): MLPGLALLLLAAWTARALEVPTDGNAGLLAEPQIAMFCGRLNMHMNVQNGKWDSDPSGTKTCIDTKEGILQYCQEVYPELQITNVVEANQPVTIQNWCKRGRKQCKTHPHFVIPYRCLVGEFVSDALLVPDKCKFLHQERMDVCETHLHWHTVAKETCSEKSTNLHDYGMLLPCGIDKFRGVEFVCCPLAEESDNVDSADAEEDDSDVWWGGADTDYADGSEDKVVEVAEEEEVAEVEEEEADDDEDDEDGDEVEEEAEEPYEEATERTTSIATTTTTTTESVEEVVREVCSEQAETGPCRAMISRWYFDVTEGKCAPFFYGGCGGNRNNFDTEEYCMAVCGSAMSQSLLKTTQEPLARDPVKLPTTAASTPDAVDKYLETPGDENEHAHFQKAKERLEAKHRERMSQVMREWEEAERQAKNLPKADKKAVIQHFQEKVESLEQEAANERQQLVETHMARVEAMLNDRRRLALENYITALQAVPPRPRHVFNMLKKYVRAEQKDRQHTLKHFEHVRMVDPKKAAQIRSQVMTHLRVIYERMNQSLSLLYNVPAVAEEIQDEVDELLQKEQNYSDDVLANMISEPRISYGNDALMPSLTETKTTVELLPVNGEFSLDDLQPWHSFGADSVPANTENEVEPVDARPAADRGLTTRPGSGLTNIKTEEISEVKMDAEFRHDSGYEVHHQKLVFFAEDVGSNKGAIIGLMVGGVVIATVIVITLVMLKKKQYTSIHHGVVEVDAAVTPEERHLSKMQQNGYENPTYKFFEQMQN

SMILES | inhibition [1] [%] | Activity [2] [equiv] | inhibition [3] [%] | pIC50 (Acetylcholinesterase) | Activity (THP-1 [4]) | Activity (THP-1 [5]) | Activity (THP-1 [6]) | Activity (THP-1 [7]) | pIC50 (Cholinesterase) | inhibition [8] [%]
Cn1c(=O)sc2cc(NC(=O)CCN3CCN(Cc4ccc(Cl)cc4)CC3)ccc21 | 37 | 4.01 | < 10 | – | – | – | – | – | – | –
Cn1c(=O)sc2cc(NC(=O)CCCCN3CCN(Cc4ccccc4)CC3)ccc21 | 87 | 2.67 | < 10 | 4.86 | – | – | – | – | – | –
Cn1c(=O)sc2cc(NC(=O)CCN3CCN(c4ccc(F)cc4)CC3)ccc21 | 37 | 4.03 | < 10 | – | – | – | – | – | – | –
COc1ccc(N2CCN(CCC(=O)Nc3ccc4c(c3)sc(=O)n4C)CC2)cc1 | 31 | 4.55 | < 10 | – | – | – | – | – | – | –
Cn1c(=O)sc2cc(NC(=O)CCN3CCN(c4ccccc4)CC3)ccc21 | 34 | 4.24 | < 10 | – | – | – | – | – | – | –
Cn1c(=O)sc2cc(NC(=O)CCCN3CCN(Cc4ccccc4)CC3)ccc21 | 93 | 3.91 | < 10 | 5.71 | Active | Active | Active | Active | – | –
Cn1c(=O)sc2cc(NC(=O)CCN3CCN(c4ccc(C(F)(F)F)cc4)CC3)ccc21 | 36 | 4.1 | < 10 | – | – | – | – | – | – | –
Cc1ccc(N2CCN(CCC(=O)Nc3ccc4c(c3)sc(=O)n4C)CC2)cc1 | 35 | 4.31 | < 10 | – | – | – | – | – | – | –
Cn1c(=O)oc2cc(NC(=O)CCN3CCN(c4ccc(Cl)cc4)CC3)ccc21 | 30 | 3.95 | < 10 | – | – | – | – | – | – | –
Cn1c(=O)oc2cc(NC(=O)CCN3CCN(Cc4ccc(F)cc4)CC3)ccc21 | 66 | 3.92 | 21 | 4.79 | – | – | – | – | – | –
Cn1c(=O)oc2cc(NC(=O)CCN3CCC(Cc4ccccc4)CC3)ccc21 | 64 | 3.87 | 47 | 4.61 | – | – | – | – | – | –
Cn1c(=O)sc2cc(NC(=O)CCN3CCC(c4ccccc4)CC3)ccc21 | 60 | 4.31 | 81 | 4.22 | – | – | – | – | 4.95 | –
Cn1c(=O)oc2cc(NC(=O)CCCCN3CCN(Cc4ccccc4)CC3)ccc21 | 82 | 2.63 | < 10 | 4.51 | – | – | – | – | – | –
Cn1c(=O)sc2cc(C(=O)CCN3CCC(c4ccccc4)CC3)ccc21 | 81 | 3.1 | 79 | 5.36 | – | – | – | – | 4.85 | –
Cn1c(=O)oc2cc(NC(=O)CCCN3CCN(Cc4ccccc4)CC3)ccc21 | 94 | 3.97 | < 10 | 5.22 | Active | Active | Active | Active | – | –
Cn1c(=O)sc2cc(NC(=O)CCN3CCN(Cc4ccc(F)cc4)CC3)ccc21 | 74 | 4.1 | 52 | 5.15 | – | – | – | – | 4.42 | –
O=C(CCN1CCN(Cc2ccccc2)CC1)Nc1ccc2nc(-c3ccccc3)oc2c1 | < 10 | 2.68 | < 10 | – | – | – | – | – | – | –
Cn1c(=O)oc2cc(NC(=O)CCN3CCN(c4ccc(F)cc4)CC3)ccc21 | 35 | 3.85 | < 10 | – | – | – | – | – | – | –
Cn1c(=O)oc2cc(NC(=O)CCN3CCN(Cc4ccc(Cl)cc4)CC3)ccc21 | 40 | 4.19 | < 10 | – | – | – | – | – | – | –

SMILES | inhibition [1] [%] | Activity [2] [equiv] | inhibition [3] [%] | pIC50 (Acetylcholinesterase) | Activity (THP-1 [4]) | Activity (THP-1 [5]) | Activity (THP-1 [6]) | Activity (THP-1 [7]) | pIC50 (Cholinesterase) | inhibition [8] [%]
Cc1ccc(N2CCN(CCC(=O)Nc3ccc4c(c3)oc(=O)n4C)CC2)cc1 | 33 | 4.03 | < 10 | – | – | – | – | – | – | –
Cn1c(=O)oc2cc(NC(=O)CCN3CCC(c4ccccc4)CC3)ccc21 | 25 | 4.09 | < 10 | – | – | – | – | – | – | –
Cn1c(=O)oc2cc(NC(=O)CCN3CCN(c4ccc(C(F)(F)F)cc4)CC3)ccc21 | 35 | 3.9 | < 10 | – | – | – | – | – | – | –
CN(CCC(=O)Nc1ccc2c(c1)sc(=O)n2C)Cc1ccccc1 | 63 | 3.9 | 70 | 4.31 | – | – | – | – | 4.38 | –
COc1ccc(CN2CCN(CCC(=O)Nc3ccc4c(c3)oc(=O)n4C)CC2)cc1 | 38 | 4.2 | < 10 | – | – | – | – | – | – | –
O=S1(=O)OC(c2ccc(O)cc2)(c2ccc(O)cc2)c2ccccc21 | – | – | – | – | – | – | – | – | – | 32.2
O=C(CCN1CCN(Cc2ccccc2)CC1)Nc1ccc2nc(-c3ccccc3)sc2c1 | < 10 | 2.64 | < 10 | – | – | – | – | – | – | –
Cn1c(=O)sc2cc(NC(=O)CCN3CCN(Cc4ccc(C(F)(F)F)cc4)CC3)ccc21 | 35 | 4.45 | < 10 | – | – | – | – | – | – | –
Cn1c(=O)oc2cc(NC(=O)CCN3CCN(Cc4ccc(C(F)(F)F)cc4)CC3)ccc21 | 35 | 3.96 | < 10 | – | – | – | – | – | – | –
Cn1c(=O)sc2cc(NC(=O)CCN3CCC(Cc4ccccc4)CC3)ccc21 | 62 | 4.01 | 60 | 4.50 | – | – | – | – | 4.12 | –
Cn1c(=O)sc2cc(NC(=O)CCN3CCN(c4ccc(Cl)cc4)CC3)ccc21 | 32 | 4.43 | < 10 | – | – | – | – | – | – | –
Cn1c(=O)sc2cc(NC(=O)CCN3CCN(Cc4ccccc4)CC3)ccc21 | 92 | 4.08 | < 10 | 5.63 | Active | Active | Active | Active | – | –
Cn1c(=O)sc2cc(NC(=O)CCCN3CCC(c4ccccc4)CC3)ccc21 | 32 | 2.93 | 90 | – | Active | Active | Active | Active | 5.02 | –
COc1ccc(CN2CCN(CCC(=O)Nc3ccc4c(c3)sc(=O)n4C)CC2)cc1 | 39 | 4.28 | < 10 | – | – | – | – | – | – | –
Cn1c(=O)oc2cc(C(=O)CCN3CCN(Cc4ccccc4)CC3)ccc21 | 97 | 3.03 | < 10 | 6.05 | Active | Active | Active | Active | – | –
CN(CCC(=O)Nc1ccc2c(c1)oc(=O)n2C)Cc1ccccc1 | 58 | 4.3 | 42 | 4.28 | – | – | – | – | – | –
COc1ccc(N2CCN(CCC(=O)Nc3ccc4c(c3)oc(=O)n4C)CC2)cc1 | 29 | 4.28 | < 10 | – | – | – | – | – | – | –
Cn1c(=O)oc2cc(NC(=O)CCN3CCN(c4ccccc4)CC3)ccc21 | 32 | 4.02 | < 10 | – | – | – | – | – | – | –
Cn1c(=O)oc2cc(NC(=O)CCN3CCN(Cc4ccccc4)CC3)ccc21 | 81 | 3.78 | 30 | 5.16 | Active | Active | Active | Active | – | –
